Laboratory results taken from ChEMBL document CHEMBL5260861, “Examination of aminophenol-containing compounds designed as antiproliferative agents and potential atypical retinoids” (2023).
The source made the active and inactive calls. No cut-off for these calls is given here.

Columns and labels:
MCF7 [1] = experiment: Antiproliferative activity against human MCF7 cells assessed as inhibition of cell growth incubated for 72 hrs by MTT assay; type: functional, cell-based; conditions: dose 1-10 µM
Summary of the method: (§1)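 Cells seeded at 1–4 × 10^4 cells/mL in RPMI 1640 with 10% FBS and 1 mM HEPES, 37 °C, 5% CO2. After 24 h, compounds added at various concentrations for 72 h; controls received 0.1% DMSO. Viable cells measured by MTT. Percent net growth calculated relative to control, correcting for initial absorbance. Mean ± SD (n = 3).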

PC-3 [2] = experiment: Antiproliferative activity against human PC-3 cells assessed as inhibition of cell growth incubated for 72 hrs by MTT assay; type: functional, cell-based; conditions: dose 1-10 µM; summary of the method: as §1
PC-3 [3] = experiment: Antiproliferative activity against human PC-3 cells assessed as inhibition of cell growth at 1 uM incubated for 72 hrs by MTT assay; type: functional; summary of the method: as §1
MCF7 [4] = experiment: Antiproliferative activity against human MCF7 cells assessed as inhibition of cell growth at 10 uM incubated for 72 hrs by MTT assay; type: functional; summary of the method: as §1
MCF7 [5] = experiment: Antiproliferative activity against human MCF7 cells assessed as inhibition of cell growth at 4 uM incubated for 72 hrs by MTT assay; type: functional; summary of the method: as §1
MCF7 [6] = experiment: Antiproliferative activity against human MCF7 cells assessed as inhibition of cell growth at 4 to 10 uM incubated for 72 hrs by MTT assay; type: functional, cell-based; conditions: dose 4-10 µM; summary of the method: as §1
PC-3 [7] = experiment: Antiproliferative activity against human PC-3 cells assessed as inhibition of cell growth at 4 to 10 uM incubated for 72 hrs by MTT assay; type: functional, cell-based; conditions: dose 4-10 µM; summary of the method: as §1
PC-3 [8] = experiment: Antiproliferative activity against human PC-3 cells assessed as inhibition of cell growth at 4 uM incubated for 72 hrs by MTT assay; type: functional; summary of the method: as §1
MCF7 [9] = experiment: Antiproliferative activity against human MCF7 cells assessed as inhibition of cell growth at 1 to 10 uM incubated for 72 hrs by MTT assay; type: functional, cell-based; conditions: dose 1-10 µM; summary of the method: as §1
PC-3 [10] = experiment: Antiproliferative activity against human PC-3 cells assessed as inhibition of cell growth at 1 to 10 uM incubated for 72 hrs by MTT assay; type: functional, cell-based; conditions: dose 1-10 µM; summary of the method: as §1
PC-3 [11] = experiment: Antiproliferative activity against human PC-3 cells assessed as inhibition of cell growth at 10 uM incubated for 72 hrs by MTT assay; type: functional; summary of the method: as §1
MCF7 [12] = experiment: Effect on Bcl-2 protein expression in human MCF7 cells at 10 uM incubated for 72 hrs by immunoblotting analysis; type: functional, cell-based
Summary of the method: (§2)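 Cells seeded at 2 × 10^4 cells/mL and grown 24 h, then given 10 μM compound or DMSO for 72 h. Whole-cell lysates prepared in NP40 buffer (25 mM Tris-HCl pH 8, 150 mM NaCl, 0.5% NP40, NaF, Na3VO4, protease inhibitors), quantified by BCA. Lysates run on SDS-PAGE and blotted. Probed for Bcl-2, Bcl-xL, ERK/p-ERK, Akt/p-Akt and β-actin. Control set to 1.0; mean ± SD (n = 3).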

[13] = biological target: T1, Retinoic acid receptor alpha (Homo sapiens) (UniProt P10276); experiment: Agonist activity at human RAR-alpha assessed as receptor transactivation at 500 to 20000 nM incubated for 24 hrs by luciferase reporter gene assay; conditions: dose 500-20000 nM
T1 sequence (whole entry): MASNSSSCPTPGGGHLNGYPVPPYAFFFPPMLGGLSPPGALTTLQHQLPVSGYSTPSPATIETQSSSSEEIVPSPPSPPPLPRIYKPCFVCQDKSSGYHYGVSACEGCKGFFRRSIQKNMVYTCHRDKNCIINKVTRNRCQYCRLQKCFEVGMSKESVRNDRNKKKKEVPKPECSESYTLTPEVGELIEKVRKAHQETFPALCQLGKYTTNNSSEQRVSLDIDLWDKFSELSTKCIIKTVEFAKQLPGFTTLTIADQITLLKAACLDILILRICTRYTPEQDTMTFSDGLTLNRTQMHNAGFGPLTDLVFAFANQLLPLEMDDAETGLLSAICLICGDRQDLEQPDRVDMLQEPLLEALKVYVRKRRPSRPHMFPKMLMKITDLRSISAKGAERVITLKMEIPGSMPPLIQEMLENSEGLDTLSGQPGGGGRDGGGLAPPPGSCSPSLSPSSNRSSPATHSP
Summary of the method: (§3)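 INDIGO RARα or RXRα reporter cells seeded, then medium containing compound added (0.5, 1, 4, 10, 20 μM); 24 h at 37 °C. Medium removed, luciferase detection reagent added, light emission read. 9-cis-retinoic acid (0.5–500 nM) served as positive control. Three replicate wells per vehicle control; mean ± SD (n = 3).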

MCF7 [14] = experiment: Inhibition of ERK phosphorylation in human MCF7 cells at 10 uM incubated for 72 hrs by immunoblotting analysis; type: cell-based; summary of the method: as §2
MCF7 [15] = experiment: Effect in Bcl-xL protein expression in human MCF7 cells at 10 uM incubated for 72 hrs by immunoblotting analysis; type: functional, cell-based; summary of the method: as §2
MCF7 [16] = experiment: Induction of cell cycle arrest in human MCF7 cells at 10 uM incubated for 24 hrs by propidium iodide staining based flow cytometry; type: functional
Summary of the method: (§4)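 Cells seeded at 2 × 10^4 cells/mL and grown 24 h, then given 10 μM compound or DMSO for 24 h. Harvested cells fixed in 70% ethanol at 4 °C overnight, washed twice with PBS, and treated with 100 μg/mL RNase A (37 °C, 30 min). Stained with 10 μg/mL propidium iodide; cell cycle analysed by flow cytometry.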

PC-3 [17] = experiment: Induction of cell cycle arrest in human PC-3 cells at 10 uM incubated for 24 hrs by propidium iodide staining based flow cytometry; type: functional; summary of the method: as §4
PC-3 [18] = experiment: Induction of autophagy in human PC-3 cells assessed as increase in LC3-II protein expression at 10 uM incubated for 72 hrs by immunoblotting analysis relative to control; type: functional
Summary of the method: (§5)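 Cells seeded at 2 × 10^4 cells/mL and grown 24 h at 37 °C in 5% CO2 in RPMI 1640 with 10% FBS and 1 mM HEPES. They were then treated 72 h with compound at 10 μM or with DMSO control. Whole-cell lysates were made in NP40 buffer, protein measured by BCA, and samples run on SDS-PAGE. LC3 was probed with β-actin as loading control. Control was set to 1.0; mean ± SD, n = 3.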

PC-3 [19] = experiment: Induction of apoptosis in human PC-3 cells assessed as accumulation of cells at subG1 phase at 10 uM incubated for 24 hrs by propidium iodide staining based flow cytometry; type: functional, cell-based; summary of the method: as §4
PC-3 [20] = experiment: Inhibition of Akt phosphorylation in human PC-3 cells assessed as decrease in phosphorylated Akt level at 10 uM incubated for 72 hrs by immunoblotting analysis; type: cell-based; summary of the method: as §2
MCF7 [21] = experiment: Induction of apoptosis in human MCF7 cells assessed as accumulation of cells at subG1 phase at 10 uM incubated for 24 hrs by propidium iodide staining based flow cytometry; type: functional, cell-based; summary of the method: as §4
MCF7 [22] = experiment: Inhibition of Akt phosphorylation in human MCF7 cells assessed as decrease in phosphorylated Akt level at 10 uM incubated for 72 hrs by immunoblotting analysis; type: cell-based; summary of the method: as §2
MCF7 [23] = experiment: Induction of autophagy in human MCF7 cells assessed as increase in LC3-II protein expression at 10 uM incubated for 72 hrs by immunoblotting analysis relative to control; type: functional; summary of the method: as §5
[24] = biological target: T2, Retinoic acid receptor RXR-alpha (Homo sapiens) (UniProt P19793); experiment: Agonist activity at human RXR-alpha assessed as receptor transactivation at 500 to 20000 nM incubated for 24 hrs by luciferase reporter gene assay; conditions: dose 500-20000 nM; summary of the method: as §3
T2 sequence (whole entry): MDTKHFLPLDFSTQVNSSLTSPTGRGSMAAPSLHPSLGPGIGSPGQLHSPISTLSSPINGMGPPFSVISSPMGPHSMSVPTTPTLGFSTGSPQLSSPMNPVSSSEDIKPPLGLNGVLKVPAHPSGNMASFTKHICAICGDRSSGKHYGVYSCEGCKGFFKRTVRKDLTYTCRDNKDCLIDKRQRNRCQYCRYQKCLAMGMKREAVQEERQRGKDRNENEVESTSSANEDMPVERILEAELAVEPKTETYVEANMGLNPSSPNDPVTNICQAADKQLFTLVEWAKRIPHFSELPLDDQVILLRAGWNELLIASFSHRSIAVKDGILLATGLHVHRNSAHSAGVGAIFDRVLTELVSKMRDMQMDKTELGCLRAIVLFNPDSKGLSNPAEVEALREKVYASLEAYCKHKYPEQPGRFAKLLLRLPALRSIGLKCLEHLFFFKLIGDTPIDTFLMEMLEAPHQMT

PC-3 [25] = experiment: Effect in Bcl-xL protein expression in human PC-3 cells at 10 uM incubated for 72 hrs by immunoblotting analysis; type: functional, cell-based; summary of the method: as §2
PC-3 [26] = experiment: Effect in Bcl-2 protein expression in human PC-3 cells at 10 uM incubated for 72 hrs by immunoblotting analysis; type: functional, cell-based; summary of the method: as §2
PC-3 [27] = experiment: Inhibition of ERK phosphorylation in human PC-3 cells at 10 uM incubated for 72 hrs by immunoblotting analysis; type: cell-based; summary of the method: as §2

CCCCCCCCNc1ccc(O)cc1
Activity (MCF7 [1]): Dose-Dependent Effect
Activity (PC-3 [2]): Dose-Dependent Effect
inhibition at 1 µM (PC-3 [3]): 33%
inhibition at 10 µM (MCF7 [4]): 45%
inhibition at 4 µM (MCF7 [5]): 14%

O=C(O)CCCCCCCCC(=O)Nc1ccc(O)cc1
Activity (MCF7 [6]): Active
Activity (PC-3 [7]): inactive
inhibition at 4 µM (MCF7 [5]): 28%

CC1=C(/C=C/C(C)=C/C=C/C(C)=C/C(=O)O)C(C)(C)CCC1 [TRETINOIN]
inhibition at 4 µM (PC-3 [8]): 18%
inhibition at 4 µM (MCF7 [5]): 37%

COC(=O)CCCCCCC(=O)Nc1ccc(O)cc1
Activity (MCF7 [9]): inactive

O=C(O)CCCCCCC(=O)Nc1ccc(O)cc1
Activity (MCF7 [6]): Active
Activity (PC-3 [7]): inactive
inhibition at 4 µM (MCF7 [5]): 30%

CCCCCCCCCCCCNc1ccc(O)cc1
Activity (MCF7 [1]): Dose-Dependent Effect
Activity (PC-3 [2]): Dose-Dependent Effect
inhibition at 1 µM (PC-3 [3]): 91%
inhibition at 10 µM (MCF7 [4]): 73%
inhibition at 4 µM (MCF7 [5]): 61%

O=C(O)CCCCCCCCCNc1ccc(O)cc1
Activity (PC-3 [10]): inactive
Activity (MCF7 [9]): inactive

CCCCCCCC(=O)Nc1ccc(O)cc1
Activity (MCF7 [6]): inactive
Activity (PC-3 [7]): Active
inhibition at 10 µM (PC-3 [11]): 45%

O=C(O)CCCCCCCCCCCNc1ccc(O)cc1
Activity (PC-3 [10]): inactive
Activity (MCF7 [9]): inactive

COC(=O)CCCCCCCCC(=O)Nc1ccc(O)cc1
Activity (MCF7 [9]): inactive

COC(=O)CCCCCCCCCCCNc1ccc(O)cc1
Activity (MCF7 [9]): inactive
inhibition at 10 µM (PC-3 [11]): 10%

COC(=O)CCCCCCCCCNc1ccc(O)cc1
Activity (MCF7 [9]): inactive

CCCCCCCCCCCC(=O)Nc1ccc(O)cc1
Activity (MCF7 [6]): inactive
Activity (PC-3 [7]): Active
inhibition at 10 µM (PC-3 [11]): 24%

O=C(O)CCCCCCCCCCC(=O)Nc1ccc(O)cc1
Activity (MCF7 [12]): inactive
Activity [13]: inactive
inhibition (MCF7 [14]): inactive
Activity (MCF7 [15]): inactive
Activity (MCF7 [16]): inactive
Activity (PC-3 [17]): inactive
fold change (FC) (PC-3 [18]): 1.5
Activity (PC-3 [19]): inactive
inhibition (PC-3 [20]): 35%
Activity (MCF7 [21]): inactive
Activity (MCF7 [6]): Active
inhibition (MCF7 [22]): Active
fold change (FC) (MCF7 [23]): 1.6
Activity [24]: inactive
Activity (PC-3 [25]): inactive
inhibition at 4 µM (PC-3 [8]): 54%
inhibition at 4 µM (MCF7 [5]): 40%
inhibition at 10 µM (PC-3 [11]): 70%
Activity (PC-3 [26]): inactive
inhibition (PC-3 [27]): inactive

CCCCCCCCCCNc1ccc(O)cc1
Activity (MCF7 [1]): Dose-Dependent Effect
Activity (PC-3 [2]): Dose-Dependent Effect
inhibition at 1 µM (PC-3 [3]): 65%
inhibition at 10 µM (MCF7 [4]): 51%
inhibition at 4 µM (MCF7 [5]): 31%

CCCCCCCCCC(=O)Nc1ccc(O)cc1
Activity (MCF7 [6]): inactive
Activity (PC-3 [7]): Active
inhibition at 10 µM (PC-3 [11]): 43%

O=C(O)CCCCCCCNc1ccc(O)cc1
Activity (PC-3 [10]): inactive
Activity (MCF7 [9]): inactive

COC(=O)CCCCCCCNc1ccc(O)cc1
Activity (MCF7 [9]): inactive

COC(=O)CCCCCCCCCCC(=O)Nc1ccc(O)cc1
Activity (MCF7 [9]): inactive
inhibition at 10 µM (PC-3 [11]): 10%
